Data reported in ChEMBL document CHEMBL6083205, “A comprehensive apoptotic assessment of niloticin in cervical cancer cells: a tirucallane-type triterpenoid from Aphanamixis polystachya (Wall.) Parker” (RSC Med Chem, 2024).

Test system: HeLa
Assay: Antiproliferative activity against human HeLa cells assessed as inhibition of cell growth incubated for 24 hrs by MTT assay
Type: functional, cell-based
In short: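 Cells kept in DMEM with 10% FBS and 1% antibiotic-antimycotic at 37 °C and 5% CO2. Seeded at 8 × 10^3 cells per 100 μL and left 24 h, then exposed 24 h to 5, 10, 20, 50 or 100 μM. MTT at 0.5 mg/mL in HBSS was added for 2–4 h at 37 °C in the dark. Formazan was dissolved in DMSO, A570 was read, and IC50 was derived.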

SMILES: COc1cccc2c1C(=O)c1c(O)c3c(c(O)c1C2=O)C[C@@](O)(C(=O)CO)C[C@@H]3O[C@H]1C[C@H](N)[C@H](O)[C@H](C)O1 [DOXORUBICIN]
- IC50: 32.2 µM

SMILES: C=C(C)[C@@H](O)[C@H](O)C[C@H](C)[C@@H]1CC[C@]2(C)C3=CC[C@H]4C(C)(C)C(=O)CC[C@]4(C)[C@H]3CC[C@@]12C
- IC50: > 100 µM

SMILES: C[C@@H](C[C@@H](O)[C@H](O)C(C)(C)O)[C@@H]1CC[C@]2(C)C3=CC[C@H]4C(C)(C)C(=O)CC[C@]4(C)[C@H]3CC[C@@]12C
- IC50: > 100 µM
